The text below walks through data of ChEMBL document CHEMBL1800025 (J Med Chem, 2011).

pIC50: −log10 of the molar value. The source made the active and inactive calls. The calls are words filed in the database; no cut-off is given here. A value given as a limit tells only on which side of the number the result lay.

The target in test [1] is Dual specificity protein kinase CLK1 (Mus musculus, UniProt P22518). In words: Inhibition of mouse recombinant GST-tagged CLK1 using GRSRSRSRSRSR as substrate. In outline: (§1)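 Mouse GST-fusion CLK1 or CLK3 expressed in E. coli. Assay buffer A (Tris-HCl pH 7.5, MgCl2, EGTA, DTT, heparin) plus 0.15 mg/mL BSA. RS peptide 1 μg/assay, 15 μM ATP final, 30 C. Blank subtracted; activity expressed as percent of activity without inhibitor. DMSO controls. Concentration range up to 10 μM.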

The target of test [2] is Dual specificity tyrosine-phosphorylation-regulated kinase 1A (Rattus norvegicus, UniProt Q63470). Put plainly: Inhibition of rat recombinant GST-tagged DYRK1A using KKISGRLSPIMTEQ as substrate and [gamma32]-ATP after 30 mins by scintillation counting. Summed up:
(§2)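 GST fusion kinases expressed in E. coli and purified on glutathione-agarose; DYRK1A is rat, DYRK2 is human. Assay buffer A (25 mM Tris-HCl pH 7.5, 10 mM MgCl2, 1 mM EGTA, 1 mM DTT, 50 μg/mL heparin) plus 0.15 mg/mL BSA. Product captured on P81 paper, washed in 1% phosphoric acid, scintillation counted. Activity expressed as percent of uninhibited control.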

The target in test [3] is T1, Dual specificity tyrosine-phosphorylation-regulated kinase 2 (Homo sapiens, UniProt Q92630).
T1 sequence (Q92630 whole entry): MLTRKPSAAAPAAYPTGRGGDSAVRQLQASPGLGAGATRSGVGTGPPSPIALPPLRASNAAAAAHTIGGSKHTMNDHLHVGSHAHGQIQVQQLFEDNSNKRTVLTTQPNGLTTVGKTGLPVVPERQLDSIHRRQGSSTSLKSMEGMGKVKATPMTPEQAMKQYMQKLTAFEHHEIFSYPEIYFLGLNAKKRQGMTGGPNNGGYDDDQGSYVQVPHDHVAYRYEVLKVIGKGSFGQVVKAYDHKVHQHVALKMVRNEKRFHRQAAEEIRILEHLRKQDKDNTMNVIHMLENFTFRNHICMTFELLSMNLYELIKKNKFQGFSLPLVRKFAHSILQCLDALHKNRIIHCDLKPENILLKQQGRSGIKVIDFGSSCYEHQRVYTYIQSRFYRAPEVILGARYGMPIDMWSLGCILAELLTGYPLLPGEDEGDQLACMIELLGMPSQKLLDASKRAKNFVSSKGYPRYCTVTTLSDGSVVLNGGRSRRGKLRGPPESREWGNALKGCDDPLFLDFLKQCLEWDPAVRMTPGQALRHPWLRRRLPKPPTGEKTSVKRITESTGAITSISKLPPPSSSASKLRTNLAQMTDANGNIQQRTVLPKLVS
Put plainly: Inhibition of human recombinant GST-tagged DYRK2 using KKISGRLSPIMTEQ as substrate and [gamma32]-ATP after 30 mins by scintillation counting. In outline:
as §2

In test [4] the target is Dual specificity protein kinase CLK3 (Mus musculus, UniProt O35492). Put plainly: Inhibition of mouse recombinant GST-tagged CLK3 using GRSRSRSRSRSR as substrate. In outline:
as §1

Test [5] concerns the target Serine/threonine-protein kinase pim-1 (Homo sapiens, UniProt P11309). Put plainly: Inhibition of human recombinant Pim1. Summed up: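 Kinase assayed in buffer C (25 mM Mops pH 7.2, 60 mM beta-glycerophosphate, 30 mM p-nitrophenylphosphate, 15 mM MgCl2, 5 mM EGTA, 1 mM DTT, 0.1 mM vanadate) with 1 mg/mL histone H1. DMSO controls.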
The species entered for a further test is Sus scrofa. In words: Inhibition of pig brain CK1 delta/epsilon using RRKHAAIGpSAYSITA as substrate at 10 uM. Summed up:
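Native CK1δ/ε from porcine brain, assayed in 3-fold diluted buffer C with 25 μM CKS peptide substrate. 15 μM ATP final, 30 C. Activity is percent of uninhibited control after blank subtraction, with DMSO controls. Inhibitor tested over a range of concentrations up to 10 μM.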

Sequence of Dual specificity protein kinase CLK1 (P22518 whole entry, the tested form may be a part): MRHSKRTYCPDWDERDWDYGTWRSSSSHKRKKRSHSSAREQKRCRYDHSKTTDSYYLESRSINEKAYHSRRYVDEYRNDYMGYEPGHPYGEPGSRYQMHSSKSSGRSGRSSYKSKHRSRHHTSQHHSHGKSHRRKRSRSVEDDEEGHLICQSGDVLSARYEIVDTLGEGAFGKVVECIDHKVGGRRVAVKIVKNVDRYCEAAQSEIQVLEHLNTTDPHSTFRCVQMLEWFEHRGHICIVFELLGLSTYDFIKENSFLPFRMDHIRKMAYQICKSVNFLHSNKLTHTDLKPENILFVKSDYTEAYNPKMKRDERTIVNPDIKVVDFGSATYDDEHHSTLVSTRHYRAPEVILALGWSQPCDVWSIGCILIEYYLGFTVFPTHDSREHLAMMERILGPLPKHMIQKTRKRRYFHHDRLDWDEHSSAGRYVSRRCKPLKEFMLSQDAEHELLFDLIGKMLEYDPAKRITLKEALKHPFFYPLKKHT
Sequence of Dual specificity protein kinase CLK3 (O35492 whole entry): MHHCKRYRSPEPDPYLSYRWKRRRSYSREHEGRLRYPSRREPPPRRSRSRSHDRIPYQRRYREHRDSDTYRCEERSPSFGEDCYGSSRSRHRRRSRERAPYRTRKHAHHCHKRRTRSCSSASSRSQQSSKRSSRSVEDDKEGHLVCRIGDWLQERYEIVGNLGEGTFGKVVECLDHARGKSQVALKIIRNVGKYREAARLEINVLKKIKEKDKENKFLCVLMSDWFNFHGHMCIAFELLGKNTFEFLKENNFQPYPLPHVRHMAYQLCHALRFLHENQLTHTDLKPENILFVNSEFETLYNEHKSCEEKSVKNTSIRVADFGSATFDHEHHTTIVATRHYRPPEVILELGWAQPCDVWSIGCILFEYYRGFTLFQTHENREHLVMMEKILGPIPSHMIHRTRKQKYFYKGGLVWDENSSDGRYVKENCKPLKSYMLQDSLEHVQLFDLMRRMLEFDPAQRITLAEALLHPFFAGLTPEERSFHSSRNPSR
Sequence of Serine/threonine-protein kinase pim-1 (P11309 whole entry): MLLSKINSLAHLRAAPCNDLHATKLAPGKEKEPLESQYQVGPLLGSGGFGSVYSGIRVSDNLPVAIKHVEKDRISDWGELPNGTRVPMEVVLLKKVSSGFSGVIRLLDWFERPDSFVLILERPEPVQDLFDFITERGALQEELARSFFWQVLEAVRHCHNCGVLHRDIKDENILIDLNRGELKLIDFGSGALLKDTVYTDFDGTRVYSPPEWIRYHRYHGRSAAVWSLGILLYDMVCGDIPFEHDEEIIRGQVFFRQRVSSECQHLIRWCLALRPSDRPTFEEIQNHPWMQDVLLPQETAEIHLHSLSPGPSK

`O=C1NC(Nc2ccc(O)cc2)=N/C1=C\c1ccc2c(c1)OCO2`: the pIC50 (commonly the negative decadic logarithm of the IC50, by convention in mol/L) in test [1] was 7.22; in test [2], 7.02; in test [3], 7.22; in test [4], 6.28; in test [5] it was 5.92. The inhibition entry in the test filed under Sus scrofa was “inactive”.

`CN1C(=O)/C(=C/c2ccc3c(c2)OCO3)N=C1NCCCO`: the pIC50 in test [1] was 6.63; in test [2], 6.55; in test [3] it was 6.33; in test [4], 5.41; in test [5] it was 5.19. Further, the inhibition entry in the test filed under Sus scrofa is “inactive”.

Consider `CN1C(=O)/C(=C/c2ccc3c(c2)OCO3)N=C1NCc1ccc2c(c1)OCO2`, for which the pIC50 in test [1] was 6.64; in test [2] it was 5.49; in test [3], 5.48; in test [4], less than 5.00; in test [5], 6.23. Moreover, the inhibition result in the test listed under Sus scrofa is “inactive”.

In the case of `COc1ccc(NC2=N/C(=C\c3ccc4c(c3)OCO4)C(=O)N2)cc1`, the pIC50 in test [1] was 6.08; in test [2], 6.96; in test [3], 7.10; in test [4], 5.00; in test [5], less than 5.00. Besides, the inhibition entry in the test listed under Sus scrofa was “inactive”.

In the case of `COCCNC1=N/C(=C\c2ccc3c(c2)OCO3)C(=O)N1C`, the pIC50 is 7.14 in test [1]; 6.24 in test [2]; 6.11 in test [3]; 5.51 in test [4]; less than 5.00 in test [5]. The inhibition entry in the test listed under Sus scrofa was “inactive”.

Consider `CN1C(=O)/C(=C/c2ccc3c(c2)OCO3)N=C1NC1CCCC1`, for which the pIC50 was 6.85 in test [1]; 5.43 in test [2]; 5.22 in test [3]; less than 5.00 in test [4]; 6.52 in test [5]. For the same compound, the inhibition result in the test listed under Sus scrofa is “inactive”.

Consider `CCCNC1=N/C(=C\c2ccc3c(c2)OCO3)C(=O)N1C`, for which the negative logarithm of the IC50 (pIC50) in test [1] is 6.51; in test [2] it was 6.27; in test [3], 6.26; in test [4] it was 5.92; in test [5], 5.35. For the same compound, the inhibition result in the test filed under Sus scrofa was “inactive”.

On to `CCCCNC1=N/C(=C\c2ccc3c(c2)OCO3)C(=O)N1C`, for which the pIC50 in test [1] was 6.89; in test [2], 6.30; in test [3], 6.21; in test [4], 5.96; in test [5], 5.34. The inhibition entry in the test filed under Sus scrofa is “inactive”.

With `CC(=O)NC1=N/C(=C\c2ccc3c(c2)OCO3)C(=O)N1C`, the pIC50 in test [1] is 5.62; in test [2], 5.51; in test [3], 5.29; in test [4] it was less than 5.00; in test [5], less than 5.00. For the same compound, the inhibition entry in the test filed under Sus scrofa was “inactive”.

In the case of `Cc1ccc(NC2=N/C(=C\c3ccc4c(c3)OCO4)C(=O)N2)cc1`, the pIC50 was 6.49 in test [1]; 6.77 in test [2]; 7.21 in test [3]; less than 5.00 in test [4]; 5.05 in test [5]. The inhibition result in the test filed under Sus scrofa was “inactive”.

In the case of `CN1C(=O)/C(=C/c2ccc3c(c2)OCO3)N=C1Nc1ccccc1`, the pIC50 is 7.08 in test [1]; 6.51 in test [2]; 6.34 in test [3]; 5.34 in test [4]; 5.59 in test [5]. Further, the inhibition result in the test listed under Sus scrofa was “inactive”.

Regarding `CN1C(=O)/C(=C/c2ccc3c(c2)OCO3)N=C1Nc1ccc(O)cc1`, the pIC50 in test [1] was 6.00; in test [2], 6.36; in test [3] it was 5.96; in test [4] it was 5.41; in test [5], 5.40. Moreover, the inhibition entry in the test filed under Sus scrofa is “inactive”.

As for `CNC1=N/C(=C\c2ccc3c(c2)OCO3)C(=O)N1C`, the pIC50 in test [1] is 6.11; in test [2] it was 5.68; in test [3] it was 5.66; in test [4], 5.49; in test [5], 5.46. Also, in the test listed under Sus scrofa, the inhibition entry was “inactive”.
